Screening results deposited in PubChem by The Scripps Research Institute Molecular Screening Center.
An excerpt weighted towards active compounds, which were near 2.5% of everything screened.
HTRA1 inh: blocks human HTRA1 serine peptidase; recombinant HTRA1, FP-rhodamine activity-based probe, fluorescence polarization; inhibition, % at 5.96 µM; 340,000 tested, 0.5% active; in the data active = inhibition above about 36%;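 note: 0% = enzyme with DMSO and 100% = wells lacking enzyme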
TCR-CD3 inh: blocks the human TCR-CD3 interaction; TAMRA-labeled TCR probe fluorescence, biochemical; inhibition, % at 9.4 µM; 360,000 tested, 0.37% active; AID 651800; in the data active = inhibition above about 19%;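 note: recombinant mutant TCR 2C K166C tagged with TAMRA read by polarization; 0% = receptor in buffer alone and 100% = receptor with positive control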
PRMT1 FP inh: inhibitors of human PRMT1 | recombinant PRMT1, activity-based probe fluorescence polarization | Q99873 | 370,000 tested, 1.3% active | inhibition, % at 2.79 µM;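 active = inhibition above about 21% made by adding two undisclosed values, limit read from the data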
SIAE primary: human SIAE inhibition, primary screen. SIAE FP-Rh probe binding, fluorescence polarization. 370,000 tested, 0.69% active. inhibition, % at 9.66 µM. Q9HAT2;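 active = inhibition above a cutoff: mean of compounds within the control limits plus 3 SD of those, cut at about 17% in these data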;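 note: 0% = plate median of compound wells and 100% = probe without SIAE protein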
ABHD4 inh: ABHD4 (mouse) inhibition, primary FP screen. purified mABHD4, FP-Rh probe fluorescence polarization. 370,000 tested, 0.54% active. inhibition, % at 8.92 µM;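 active = inhibition exceeding the mean over every tested compound plus 3 SD, cut at about 30% in these data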;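 note: 0% = plate median of compound wells and 100% = S159A mutant with DMSO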
Target sequence (Q8VD66 whole entry, looked up): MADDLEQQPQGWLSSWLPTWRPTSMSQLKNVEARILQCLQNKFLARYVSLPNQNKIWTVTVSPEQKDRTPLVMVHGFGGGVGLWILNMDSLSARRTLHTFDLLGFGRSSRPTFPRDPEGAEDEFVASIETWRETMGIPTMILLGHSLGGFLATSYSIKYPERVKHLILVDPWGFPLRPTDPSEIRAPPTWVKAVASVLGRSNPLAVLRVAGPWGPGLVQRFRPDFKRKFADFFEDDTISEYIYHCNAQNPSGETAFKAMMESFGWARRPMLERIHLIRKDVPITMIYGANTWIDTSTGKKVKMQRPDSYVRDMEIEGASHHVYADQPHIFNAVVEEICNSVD
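Test system: mouse ABHD4 enzyme, wild type. Reagent: FP-Rh fluorescent activity-based probe, added after compound pre-incubation. Timing: pre-incubation 45 min, probe exposure 60 min, at 25 °C. Technique: FP readout, ex 525 nm / em 598 nm. Benchmarks: high control S159A mutant with DMSO, low control median of compound wells.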
SIAE confirm: confirmation of human SIAE inhibitors; AID 1117263; 2,300 tested, 13% active; inhibition, % at 9.66 µM; shares compounds with SIAE primary; SIAE FP-Rh activity-based probe, fluorescence polarization;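 active = mean inhibition of the replicates above the hit cutoff set in the primary screen, cut at about 17% in these data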;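 note: 0% = SIAE with DMSO and probe and 100% = probe without SIAE; inhibitors lower polarization as more probe stays unbound to SIAE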
* marks the source's active call; other numbers are inactive results.

How did Cc1cc(C)nc(SCC(=O)Nc2ncc3c(n2)CCCC3=O)n1 do in these assays?
HTRA1 inh: 10; TCR-CD3 inh: 2; PRMT1 FP inh: -1; SIAE primary: 47*; ABHD4 inh: 5; SIAE confirm: -5

What do the screens show for `CC(C)C[C@H](NC(C)(C)C(=O)NC1CCCCC1)C(=O)NCC(c1ccccc1)c1ccccc1`?
PRMT1 FP inh: -3; SIAE primary: 3; ABHD4 inh: -1

Results for O=C1C=CC(=Nc2cccc3c2C(=O)c2ccccc2-3)O1 ?
HTRA1 inh: -7

How did COc1ccc(OC)c(/C=N\Nc2nccs2)c1 do in these assays?
HTRA1 inh: 4; TCR-CD3 inh: 2; PRMT1 FP inh: -2; SIAE primary: 18*; ABHD4 inh: 7; SIAE confirm: 2

What do the screens show for `CN1CCN(c2ccc(S(=O)(=O)N3CCCCC3)cn2)CC1`?
HTRA1 inh: 4; TCR-CD3 inh: -7; PRMT1 FP inh: -1; SIAE primary: 4; ABHD4 inh: -8

Results for Cc1ccc(C(=O)Nc2cccc(C(F)(F)F)c2)cc1NC(=O)c1c[nH]c2cc(C(F)(F)F)ccc2c1=O ?
HTRA1 inh: 6; TCR-CD3 inh: 0; PRMT1 FP inh: 0; SIAE primary: -7; ABHD4 inh: 10

What do the screens show for `Nc1ccn([C@@H]2O[C@H](C(=O)N3CCN(C(=O)N4CCCCC4)CC3)[C@@H](O)[C@H]2O)c(=O)n1`?
TCR-CD3 inh: 5; PRMT1 FP inh: 1; SIAE primary: 13; ABHD4 inh: 8

How did COc1ccccc1C/C(N)=N/OC(=O)c1cccc([N+](=O)[O-])c1 do in these assays?
HTRA1 inh: -8; TCR-CD3 inh: -5; PRMT1 FP inh: 3; SIAE primary: -8; ABHD4 inh: -12

What do the screens show for `COc1ccc(C(=O)Nc2ccc(Nc3ccccc3)cc2)cc1[N+](=O)[O-]`?
HTRA1 inh: 12; TCR-CD3 inh: 0; PRMT1 FP inh: 6; SIAE primary: 19*; ABHD4 inh: 3; SIAE confirm: 7

What do the screens show for `N#CC(=C1C=C(Br)C(=NO)C=C1Cl)c1ccc(Cl)cc1`?
HTRA1 inh: -16; TCR-CD3 inh: 4; PRMT1 FP inh: 14; SIAE primary: 33*; ABHD4 inh: 19; SIAE confirm: 50*

What do the screens show for `O=C(C[C@H]1C[C@H](C(=O)N2CCOCC2)[C@@]2(CCC3CCCC3)c3[nH]c4cc(-c5ccco5)ccc4c3CCN2C1=O)NCCC1=CCCCC1`?
HTRA1 inh: 1

What do the screens show for `CC1(C)CC(CC(=O)NNc2nc(-c3ccccc3)cs2)C(=O)O1` (stereo unspecified)?
HTRA1 inh: 1; TCR-CD3 inh: 8; PRMT1 FP inh: 6; SIAE primary: 2; ABHD4 inh: 3

What do the screens show for `Cc1ccc(S(=O)(=O)NNC(=S)Nc2ccc(Cl)cc2)cc1`?
HTRA1 inh: -8; TCR-CD3 inh: 2; PRMT1 FP inh: -2; SIAE primary: 10; ABHD4 inh: 3

Results for COc1cc(-c2nc(-c3ccccc3)c(-c3cccs3)[nH]2)cc(OC)c1OC ?
HTRA1 inh: 8; TCR-CD3 inh: 6; PRMT1 FP inh: -1; SIAE primary: 12; ABHD4 inh: 1

Results for CCS(=O)(=O)Nc1ccc2c(c1)C(=O)N(C)[C@@H]1CC[C@H](CC(=O)NCCCN3CCOCC3)O[C@H]1CO2 ?
PRMT1 FP inh: -6; SIAE primary: 18*; ABHD4 inh: -4; SIAE confirm: 19*

What do the screens show for `NNC(=O)CSc1c(-c2ccccc2)c2cc(Cl)ccc2[nH]c1=O`?
HTRA1 inh: -20; TCR-CD3 inh: -4; PRMT1 FP inh: 4; SIAE primary: 0; ABHD4 inh: 5

Results for CCN(CC)C(=O)N1c2ccccc2Sc2ccccc21 ?
HTRA1 inh: -2; TCR-CD3 inh: 2; PRMT1 FP inh: -3; SIAE primary: 18*; ABHD4 inh: 7; SIAE confirm: 11

Results for CCc1cccc2c(/C=N/NC(=O)c3cccc(S(=O)(=O)Nc4ccccc4Cl)c3)c[nH]c12 ?
HTRA1 inh: 11; TCR-CD3 inh: -1; PRMT1 FP inh: 2; SIAE primary: 36*; ABHD4 inh: 1; SIAE confirm: -1

Results for COc1cc(/C=N/NC(=O)c2cc(-c3ccccc3)sc2N)cc(OC)c1OC ?
TCR-CD3 inh: 4; PRMT1 FP inh: 0; SIAE primary: 31*; ABHD4 inh: 5; SIAE confirm: -45
